Test system: Fibroblast
Assay: Multiplex assay against human fibroblast
Format: toxicity, cell-based
Outline: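 With compound added, live cells were imaged on a CQ1 microscope at 37°C and 5% CO2; staining with Hoechst33342, BioTracker Green Microtubule Cytoskeleton Dye, MitoTracker Red and Annexin V Alexa Fluor 680 had been done at seeding. The CellPathfinder machine-learning gating scheme split cells into Hoechst high-intensity objects or normal cells, normal cells into healthy, pyknosed or fragmented nuclei, and pyknosed cells into mitotic or apoptotic. The tubulin, mitochondrial-mass and membrane-permeability phenotypes are per cents of healthy-nucleus cells.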

[1] = 12 h, 1 µM, compound concentration 1 uM, replicate 1
[2] = 12 h, 1 µM, compound concentration 1 uM, replicate 2
[3] = 12 h, 10 µM, compound concentration 10 uM, replicate 1
[4] = 12 h, 10 µM, compound concentration 10 uM, replicate 2
[5] = 24 h, 1 µM, compound concentration 1 uM, replicate 1
[6] = 24 h, 1 µM, compound concentration 1 uM, replicate 2
[7] = 24 h, 10 µM, compound concentration 10 uM, replicate 1
[8] = 24 h, 10 µM, compound concentration 10 uM, replicate 2
[9] = 48 h, 1 µM, compound concentration 1 uM, replicate 1
[10] = 48 h, 1 µM, compound concentration 1 uM, replicate 2
[11] = 48 h, 10 µM, compound concentration 10 uM, replicate 1
[12] = 48 h, 10 µM, compound concentration 10 uM, replicate 2

OCCCNc1cc(-c2ccnc(Nc3cccc(Cl)c3)n2)ccn1
Population Apoptotic (%) [1]: 58% | Population Fragmented Nuclei (%) [1]: 15% | Population Healthy Nuclei (%) [1]: 66% | Population Hoechst High Intensity Objects (%) [1]: 4% | Population Membrane Permeable-Phenotype (%) [1]: 0% | Population Mitochondria Different-Phenotype (%) [1]: 9% | Population Mitotic Cells (%) [1]: 41% | Population Normal (%) [1]: 95% | Population Pyknosed Nuclei (%) [1]: 18% | Population Tubulin-Different-Phenotype (%) [1]: 52% | Total Cell Count [1]: 139 | Population Apoptotic (%) [2]: 50% | Population Fragmented Nuclei (%) [2]: 21% | Population Healthy Nuclei (%) [2]: 53% | Population Hoechst High Intensity Objects (%) [2]: 6% | Population Membrane Permeable-Phenotype (%) [2]: 5% | Population Mitochondria Different-Phenotype (%) [2]: 13% | Population Mitotic Cells (%) [2]: 50% | Population Normal (%) [2]: 93% | Population Pyknosed Nuclei (%) [2]: 24% | Population Tubulin-Different-Phenotype (%) [2]: 47% | Total Cell Count [2]: 138 | Population Apoptotic (%) [3]: 61% | Population Fragmented Nuclei (%) [3]: 38% | Population Healthy Nuclei (%) [3]: 44% | Population Hoechst High Intensity Objects (%) [3]: 10% | Population Membrane Permeable-Phenotype (%) [3]: 9% | Population Mitochondria Different-Phenotype (%) [3]: 25% | Population Mitotic Cells (%) [3]: 38% | Population Normal (%) [3]: 89% | Population Pyknosed Nuclei (%) [3]: 17% | Population Tubulin-Different-Phenotype (%) [3]: 88% | Total Cell Count [3]: 136 | Population Apoptotic (%) [4]: 52% | Population Fragmented Nuclei (%) [4]: 65% | Population Healthy Nuclei (%) [4]: 24% | Population Hoechst High Intensity Objects (%) [4]: 6% | Population Membrane Permeable-Phenotype (%) [4]: 20% | Population Mitochondria Different-Phenotype (%) [4]: 11% | Population Mitotic Cells (%) [4]: 47% | Population Normal (%) [4]: 93% | Population Pyknosed Nuclei (%) [4]: 9% | Population Tubulin-Different-Phenotype (%) [4]: 84% | Total Cell Count [4]: 227 | Population Apoptotic (%) [5]: 56% | Population Fragmented Nuclei (%) [5]: 16% | Population Healthy Nuclei (%) [5]: 65% | Population Hoechst High Intensity Objects (%) [5]: 2% | Population Membrane Permeable-Phenotype (%) [5]: 1% | Population Mitochondria Different-Phenotype (%) [5]: 20% | Population Mitotic Cells (%) [5]: 43% | Population Normal (%) [5]: 97% | Population Pyknosed Nuclei (%) [5]: 17% | Population Tubulin-Different-Phenotype (%) [5]: 60% | Total Cell Count [5]: 136 | Population Apoptotic (%) [6]: 46% | Population Fragmented Nuclei (%) [6]: 29% | Population Healthy Nuclei (%) [6]: 48% | Population Hoechst High Intensity Objects (%) [6]: 3% | Population Membrane Permeable-Phenotype (%) [6]: 6% | Population Mitochondria Different-Phenotype (%) [6]: 10% | Population Mitotic Cells (%) [6]: 53% | Population Normal (%) [6]: 96% | Population Pyknosed Nuclei (%) [6]: 22% | Population Tubulin-Different-Phenotype (%) [6]: 55% | Total Cell Count [6]: 139 | Population Apoptotic (%) [7]: 80% | Population Fragmented Nuclei (%) [7]: 36% | Population Healthy Nuclei (%) [7]: 42% | Population Hoechst High Intensity Objects (%) [7]: 11% | Population Membrane Permeable-Phenotype (%) [7]: 7% | Population Mitochondria Different-Phenotype (%) [7]: 46% | Population Mitotic Cells (%) [7]: 20% | Population Normal (%) [7]: 88% | Population Pyknosed Nuclei (%) [7]: 20% | Population Tubulin-Different-Phenotype (%) [7]: 86% | Total Cell Count [7]: 138 | Population Fragmented Nuclei (%) [8]: 63% | Population Healthy Nuclei (%) [8]: 27% | Population Hoechst High Intensity Objects (%) [8]: 6% | Population Membrane Permeable-Phenotype (%) [8]: 12% | Population Mitochondria Different-Phenotype (%) [8]: 9% | Population Normal (%) [8]: 93% | Population Pyknosed Nuclei (%) [8]: 9% | Population Tubulin-Different-Phenotype (%) [8]: 80% | Total Cell Count [8]: 218 | Population Apoptotic (%) [9]: 46% | Population Fragmented Nuclei (%) [9]: 27% | Population Healthy Nuclei (%) [9]: 47% | Population Hoechst High Intensity Objects (%) [9]: 8% | Population Membrane Permeable-Phenotype (%) [9]: 1% | Population Mitochondria Different-Phenotype (%) [9]: 20% | Population Mitotic Cells (%) [9]: 53% | Population Normal (%) [9]: 91% | Population Pyknosed Nuclei (%) [9]: 25% | Population Tubulin-Different-Phenotype (%) [9]: 66% | Total Cell Count [9]: 136 | Population Apoptotic (%) [10]: 37% | Population Fragmented Nuclei (%) [10]: 36% | Population Healthy Nuclei (%) [10]: 30% | Population Hoechst High Intensity Objects (%) [10]: 7% | Population Membrane Permeable-Phenotype (%) [10]: 5% | Population Mitochondria Different-Phenotype (%) [10]: 24% | Population Mitotic Cells (%) [10]: 62% | Population Normal (%) [10]: 92% | Population Pyknosed Nuclei (%) [10]: 32% | Population Tubulin-Different-Phenotype (%) [10]: 45% | Total Cell Count [10]: 132 | Population Apoptotic (%) [11]: 91% | Population Fragmented Nuclei (%) [11]: 39% | Population Healthy Nuclei (%) [11]: 39% | Population Hoechst High Intensity Objects (%) [11]: 14% | Population Membrane Permeable-Phenotype (%) [11]: 15% | Population Mitochondria Different-Phenotype (%) [11]: 42% | Population Mitotic Cells (%) [11]: 8% | Population Normal (%) [11]: 85% | Population Pyknosed Nuclei (%) [11]: 21% | Population Tubulin-Different-Phenotype (%) [11]: 77% | Total Cell Count [11]: 134 | Population Apoptotic (%) [12]: 85% | Population Fragmented Nuclei (%) [12]: 58% | Population Healthy Nuclei (%) [12]: 30% | Population Hoechst High Intensity Objects (%) [12]: 6% | Population Membrane Permeable-Phenotype (%) [12]: 20% | Population Mitochondria Different-Phenotype (%) [12]: 20% | Population Mitotic Cells (%) [12]: 14% | Population Normal (%) [12]: 93% | Population Pyknosed Nuclei (%) [12]: 11% | Population Tubulin-Different-Phenotype (%) [12]: 64% | Total Cell Count [12]: 192

O=c1ccc2ccc(OCCCCN3CCN(c4cccc5sccc45)CC3)cc2[nH]1 [BREXPIPRAZOLE]
Population Apoptotic (%) [1]: 56% | Population Fragmented Nuclei (%) [1]: 17% | Population Healthy Nuclei (%) [1]: 62% | Population Hoechst High Intensity Objects (%) [1]: 2% | Population Membrane Permeable-Phenotype (%) [1]: 0% | Population Mitochondria Different-Phenotype (%) [1]: 5% | Population Mitotic Cells (%) [1]: 44% | Population Normal (%) [1]: 97% | Population Pyknosed Nuclei (%) [1]: 20% | Population Tubulin-Different-Phenotype (%) [1]: 41% | Total Cell Count [1]: 126 | Population Apoptotic (%) [2]: 48% | Population Fragmented Nuclei (%) [2]: 33% | Population Healthy Nuclei (%) [2]: 44% | Population Hoechst High Intensity Objects (%) [2]: 5% | Population Membrane Permeable-Phenotype (%) [2]: 2% | Population Mitochondria Different-Phenotype (%) [2]: 15% | Population Mitotic Cells (%) [2]: 51% | Population Normal (%) [2]: 94% | Population Pyknosed Nuclei (%) [2]: 21% | Population Tubulin-Different-Phenotype (%) [2]: 73% | Total Cell Count [2]: 169 | Population Apoptotic (%) [3]: 68% | Population Fragmented Nuclei (%) [3]: 16% | Population Healthy Nuclei (%) [3]: 64% | Population Hoechst High Intensity Objects (%) [3]: 1% | Population Membrane Permeable-Phenotype (%) [3]: 0% | Population Mitochondria Different-Phenotype (%) [3]: 39% | Population Mitotic Cells (%) [3]: 31% | Population Normal (%) [3]: 98% | Population Pyknosed Nuclei (%) [3]: 19% | Population Tubulin-Different-Phenotype (%) [3]: 83% | Total Cell Count [3]: 203 | Population Apoptotic (%) [4]: 45% | Population Fragmented Nuclei (%) [4]: 30% | Population Healthy Nuclei (%) [4]: 49% | Population Hoechst High Intensity Objects (%) [4]: 11% | Population Membrane Permeable-Phenotype (%) [4]: 2% | Population Mitochondria Different-Phenotype (%) [4]: 25% | Population Mitotic Cells (%) [4]: 54% | Population Normal (%) [4]: 88% | Population Pyknosed Nuclei (%) [4]: 20% | Population Tubulin-Different-Phenotype (%) [4]: 81% | Total Cell Count [4]: 243 | Population Apoptotic (%) [5]: 56% | Population Fragmented Nuclei (%) [5]: 17% | Population Healthy Nuclei (%) [5]: 69% | Population Hoechst High Intensity Objects (%) [5]: 1% | Population Membrane Permeable-Phenotype (%) [5]: 0% | Population Mitochondria Different-Phenotype (%) [5]: 8% | Population Mitotic Cells (%) [5]: 43% | Population Normal (%) [5]: 98% | Population Pyknosed Nuclei (%) [5]: 13% | Population Tubulin-Different-Phenotype (%) [5]: 43% | Total Cell Count [5]: 122 | Population Apoptotic (%) [6]: 33% | Population Fragmented Nuclei (%) [6]: 32% | Population Healthy Nuclei (%) [6]: 52% | Population Hoechst High Intensity Objects (%) [6]: 3% | Population Membrane Permeable-Phenotype (%) [6]: 2% | Population Mitochondria Different-Phenotype (%) [6]: 14% | Population Mitotic Cells (%) [6]: 66% | Population Normal (%) [6]: 96% | Population Pyknosed Nuclei (%) [6]: 14% | Population Tubulin-Different-Phenotype (%) [6]: 76% | Total Cell Count [6]: 173 | Population Apoptotic (%) [7]: 58% | Population Fragmented Nuclei (%) [7]: 13% | Population Healthy Nuclei (%) [7]: 54% | Population Hoechst High Intensity Objects (%) [7]: 13% | Population Membrane Permeable-Phenotype (%) [7]: 0% | Population Mitochondria Different-Phenotype (%) [7]: 63% | Population Mitotic Cells (%) [7]: 41% | Population Normal (%) [7]: 86% | Population Pyknosed Nuclei (%) [7]: 31% | Population Tubulin-Different-Phenotype (%) [7]: 85% | Total Cell Count [7]: 218 | Population Apoptotic (%) [8]: 65% | Population Fragmented Nuclei (%) [8]: 30% | Population Healthy Nuclei (%) [8]: 40% | Population Hoechst High Intensity Objects (%) [8]: 19% | Population Mitochondria Different-Phenotype (%) [8]: 34% | Population Mitotic Cells (%) [8]: 34% | Population Normal (%) [8]: 80% | Population Pyknosed Nuclei (%) [8]: 28% | Population Tubulin-Different-Phenotype (%) [8]: 71% | Total Cell Count [8]: 239 | Population Apoptotic (%) [9]: 62% | Population Fragmented Nuclei (%) [9]: 24% | Population Healthy Nuclei (%) [9]: 62% | Population Hoechst High Intensity Objects (%) [9]: 4% | Population Membrane Permeable-Phenotype (%) [9]: 0% | Population Mitochondria Different-Phenotype (%) [9]: 10% | Population Mitotic Cells (%) [9]: 37% | Population Normal (%) [9]: 95% | Population Pyknosed Nuclei (%) [9]: 12% | Population Tubulin-Different-Phenotype (%) [9]: 52% | Total Cell Count [9]: 133 | Population Apoptotic (%) [10]: 60% | Population Fragmented Nuclei (%) [10]: 42% | Population Healthy Nuclei (%) [10]: 51% | Population Membrane Permeable-Phenotype (%) [10]: 1% | Population Mitochondria Different-Phenotype (%) [10]: 9% | Population Mitotic Cells (%) [10]: 40% | Population Pyknosed Nuclei (%) [10]: 5% | Population Tubulin-Different-Phenotype (%) [10]: 67% | Total Cell Count [10]: 175 | Population Apoptotic (%) [11]: 62% | Population Fragmented Nuclei (%) [11]: 18% | Population Healthy Nuclei (%) [11]: 50% | Population Hoechst High Intensity Objects (%) [11]: 34% | Population Membrane Permeable-Phenotype (%) [11]: 0% | Population Mitochondria Different-Phenotype (%) [11]: 60% | Population Mitotic Cells (%) [11]: 37% | Population Normal (%) [11]: 65% | Population Pyknosed Nuclei (%) [11]: 31% | Population Tubulin-Different-Phenotype (%) [11]: 88% | Total Cell Count [11]: 208 | Population Apoptotic (%) [12]: 44% | Population Fragmented Nuclei (%) [12]: 30% | Population Healthy Nuclei (%) [12]: 43% | Population Mitochondria Different-Phenotype (%) [12]: 20% | Population Mitotic Cells (%) [12]: 55% | Population Pyknosed Nuclei (%) [12]: 26% | Population Tubulin-Different-Phenotype (%) [12]: 55% | Total Cell Count [12]: 317
